Reference: ChEMBL document CHEMBL4190216, “Asymmetric 1,5-diarylpenta-1,4-dien-3-ones: Antiproliferative activity in prostate epithelial cell models and pharmacokinetic studies” (Eur J Med Chem, 2017)

Assays:
[1] = Drug level in human liver microsomes treated with (1E,4E)-1-(1-(sec-Butyl)1H-imidazol-2-yl)-5-(2-methyl-4-(trifluoromethyl)thiazol-5-yl)penta-1,4-dien-3-one at 10 mM after 60 mins by UHPLC analysis; assay type: ADME, microsome
Outline: (§1)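 Pooled human liver microsomes in potassium phosphate buffer (pH 7.4) with NADPH solutions A and B were preincubated for 5 min at 37 °C. Compound was then added from a 10 mM stock (3 μL into 300 μL total) and incubated 60 min at 37 °C. Reactions were quenched with an equal volume of methanol and centrifuged (10,000 × g, 4 min, 4 °C). Supernatant went to UHPLC–high-resolution MS for metabolite identification.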

[2] = Retention time of the compound; assay type: physicochemical
[3] = Drug level in human liver microsomes treated with (1E,4E)-1-(1-Ethyl1H-benzo[d]imidazol-2-yl)-5-(2-methyl-4-(trifluoromethyl)thiazol-5-yl)penta-1,4-dien-3-one at 10 mM after 60 mins by UHPLC analysis; assay type: ADME, microsome; details: 1 h; outline: as §1

| SMILES | Drug metabolism [1] | Retention_time [2] [min] | Drug metabolism [3] |
| --- | --- | --- | --- |
| CCC(C)n1ccnc1/C(O)=C/C(=O)/C=C/c1sc(C)nc1C(F)(F)F (stereo unspecified) | Metabolite_Detected | 3.7 | – |
| CCC(C)n1ccnc1/C=C/C(=O)/C=C(\O)c1sc(C)nc1C(F)(F)F (stereo unspecified) | Metabolite_Detected | 3.97 | – |
| CCn1c(/C(O)=C/C(=O)/C=C/c2sc(C)nc2C(F)(F)F)nc2ccccc21 | – | 4.54 | Metabolite_Detected |
